Experimental data as given in PubChem BioAssay.
The source made the active and inactive calls.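 Rule for the calls, unless noted: active = mean duplicate potentiation above the buffer control mean plus 5 SD of buffer wells; inactive = the rest.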

Columns and labels:
[1] = thallium flux activation in parental CHO cells, counter-screen for KCNQ1 potentiator project (AID 493006;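 active = duplicate-averaged activation above buffer control mean plus 5 SD of those controls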;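 for activation: fluorescence ratio of max minus min over baseline after K+ and Tl+ depolarization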); details: parental CHO-K1 cells, FluxOR thallium flux, at 10 µM; active compounds read high
Outline: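 Benchmarks – buffer and R-L3 controls · Assay system – untransfected host CHO-K1 cells with FluxOR thallium dye · Measure – fluorescence change ratio scaled 0% buffer, 100% R-L3 · Technique – kinetic thallium-flux fluorescence · Timing – overnight 37 °C plating, 90 min RT dye, 20 min compound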

[2] = target: Potassium voltage-gated channel subfamily KQT member 1 (Homo sapiens) (UniProt P51787); assay: KCNQ1 potassium channel potentiators, confirmation, FluxOR thallium flux, CHO cells, duplicates (AID 493007;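 active = potentiation averaged over duplicate wells exceeding buffer-only control mean by more than 3 SD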;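 for outcome: cells depolarized by a potassium plus thallium sulfate stimulus after compound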); details: KCNQ1 cell line, FluxOR thallium flux fluorescence, at 10 µM; active compounds read high, % of reference activator effect, buffer zero
Outline: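 Material: CHO cells stably expressing the KCNQ1 potassium channel / Times: dye 90 min then compound 20 min, both at room temperature / Detection: kinetic thallium influx fluorescence with FluxOR dye, 10 s baseline, 110 s post-stimulus / Benchmarks: buffer-only wells as 0% and R-L3 activator as 100% / Replicates: each compound tested in duplicate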

[3] = target: Potassium voltage-gated channel subfamily KQT member 2 (Rattus norvegicus) (UniProt O88943); assay: rat KCNQ2 channel potentiation, selectivity assay for KCNQ1 potentiator project, KCNQ2-CHO-K1 cells (AID 493009); details: FluxOR thallium flux fluorescence, at 10 µM; active compounds read high, scaled: buffer 0, activator control 100;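 note: assay conditions were tuned for KCNQ1 rather than KCNQ2 modulators; signal is max minus min fluorescence divided by baseline after thallium stimulus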
[4] = target: Potassium voltage-gated channel subfamily KQT member 1 (Homo sapiens) (UniProt P51787); assay: KCNQ1 channel current potentiators, confirmation, orthogonal assay for KCNQ1 potentiator project, IonWorks patch clamp, KCNQ1-CHO cells (AID 493184;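 active = current rise at least 3 SD above the untreated control mean in each of two repeat wells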;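 for current potentiation: percent change of the same well's current before compound addition so 0% = no change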); details: automated patch clamp current, at 10 µM; active compounds read high
Outline: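 Probe or stimulus: depolarizing pulse to +40 mV from -90 mV; Material: CHO cells carrying KCNQ1; Compound: one dose, 10 µM final; Signal: automated voltage clamp, amphotericin B perforated patch; Read-out basis: percent current increase versus pre-compound level; Buffer or medium: pH 7.4 external bath; Replication: duplicates.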

[5] = target: Potassium voltage-gated channel subfamily E member 1 (Homo sapiens) + Potassium voltage-gated channel subfamily KQT member 1 (Homo sapiens) (UniProt P15382+P51787); assay: KCNQ1/KCNE1 complex potentiators, confirmation, selectivity assay for KCNQ1 potentiator project, thallium flux, CHO-K1 KCNQ1/E1 cells (AID 493186;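 active = mean duplicate activation above the buffer control mean plus 5 SD of those controls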); details: FluxOR thallium flux, at 10 µM; active compounds read high
Outline: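 system = KCNQ1/E1-expressing stable CHO-K1 cell line | doses = single compound concentration per well | times = dye 90 min, compound 20 min, room temperature | measured by = FluxOR Tl+ flux fluorescence, kinetic read | evaluation = fluorescence rise relative to baseline, as percent of R-L3 response above buffer | controls = buffer and R-L3 | replicates = duplicate wells per compound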

Potassium voltage-gated channel subfamily KQT member 2 (Rattus norvegicus), sequence (O88943 whole entry, looked up): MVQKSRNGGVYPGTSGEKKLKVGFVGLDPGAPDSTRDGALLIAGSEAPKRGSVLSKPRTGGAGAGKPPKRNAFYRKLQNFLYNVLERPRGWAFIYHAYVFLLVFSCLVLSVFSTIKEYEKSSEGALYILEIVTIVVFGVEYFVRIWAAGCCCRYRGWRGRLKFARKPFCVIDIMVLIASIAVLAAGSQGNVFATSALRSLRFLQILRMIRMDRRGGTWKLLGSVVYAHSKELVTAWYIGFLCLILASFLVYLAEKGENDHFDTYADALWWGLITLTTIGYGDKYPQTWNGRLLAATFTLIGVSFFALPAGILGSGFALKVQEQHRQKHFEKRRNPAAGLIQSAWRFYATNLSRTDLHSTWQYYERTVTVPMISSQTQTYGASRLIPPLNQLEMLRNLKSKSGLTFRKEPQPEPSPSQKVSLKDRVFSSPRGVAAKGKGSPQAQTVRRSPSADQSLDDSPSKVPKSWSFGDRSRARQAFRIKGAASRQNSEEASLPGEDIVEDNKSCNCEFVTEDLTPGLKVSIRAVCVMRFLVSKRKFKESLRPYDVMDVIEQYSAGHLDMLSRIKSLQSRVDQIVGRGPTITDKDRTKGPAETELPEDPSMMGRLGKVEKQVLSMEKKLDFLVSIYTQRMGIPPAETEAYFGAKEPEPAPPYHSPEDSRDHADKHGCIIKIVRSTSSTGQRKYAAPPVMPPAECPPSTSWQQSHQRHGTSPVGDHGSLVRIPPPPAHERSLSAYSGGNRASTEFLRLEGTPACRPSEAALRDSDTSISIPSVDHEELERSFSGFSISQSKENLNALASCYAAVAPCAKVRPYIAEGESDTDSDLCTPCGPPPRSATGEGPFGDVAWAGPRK
Potassium voltage-gated channel subfamily KQT member 1 (Homo sapiens), sequence (P51787 whole entry, looked up): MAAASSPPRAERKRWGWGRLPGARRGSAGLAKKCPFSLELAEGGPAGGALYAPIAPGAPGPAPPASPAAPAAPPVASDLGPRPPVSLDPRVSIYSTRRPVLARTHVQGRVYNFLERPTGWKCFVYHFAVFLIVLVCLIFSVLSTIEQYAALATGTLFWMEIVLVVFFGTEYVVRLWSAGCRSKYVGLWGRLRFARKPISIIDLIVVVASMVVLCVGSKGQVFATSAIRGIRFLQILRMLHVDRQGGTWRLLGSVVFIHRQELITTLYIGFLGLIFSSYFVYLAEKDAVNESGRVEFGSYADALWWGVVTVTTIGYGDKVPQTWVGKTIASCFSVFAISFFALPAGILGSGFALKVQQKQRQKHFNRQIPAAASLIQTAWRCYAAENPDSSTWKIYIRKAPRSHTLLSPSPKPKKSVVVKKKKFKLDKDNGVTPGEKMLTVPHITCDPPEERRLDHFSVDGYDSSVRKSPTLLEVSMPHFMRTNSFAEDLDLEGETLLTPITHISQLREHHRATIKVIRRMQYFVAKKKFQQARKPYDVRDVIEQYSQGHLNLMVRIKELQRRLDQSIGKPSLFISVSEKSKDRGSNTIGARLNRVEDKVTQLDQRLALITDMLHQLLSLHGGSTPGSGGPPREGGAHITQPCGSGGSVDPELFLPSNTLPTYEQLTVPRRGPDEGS
Potassium voltage-gated channel subfamily E member 1 (Homo sapiens) + Potassium voltage-gated channel subfamily KQT member 1 (Homo sapiens), sequence (P51787 whole entry, looked up): as the sequence (P51787 whole entry, looked up) above

COc1ccc(NC(=O)/C(=C/c2ccc(OC(C)=O)c(OC)c2)NC(C)=O)cc1
inactive: outcome [1] | outcome [2] | outcome [3] | outcome [4]

O=C(NC(=S)Nc1ccccc1N1CCCC1)c1ccccc1Br
inactive: outcome [4]
active: activation [1] 179% | potentiation [2] 55% | potentiation [3] 202%

CSc1nc2sc3c(c2c(=S)[nH]1)CC(C)(C)OC3
active: activation [1] 528% | potentiation [2] 298% | potentiation [3] 652%
inactive: outcome [4]

O=C(Cn1c(=O)c2c(ncn2Cc2ccccc2)n(Cc2ccccc2)c1=O)N1CCc2ccccc21
inactive: outcome [1] | outcome [2] | outcome [3] | outcome [4]

OC(CON=C1c2ccccc2-c2ccccc21)CN1CCNCC1 (stereo not drawn)
inactive: outcome [1] | outcome [2] | outcome [3] | outcome [4]

O=C(/C=C/c1ccc(Br)cc1)NC(=S)Nc1ccc(S(=O)(=O)Nc2nccs2)cc1
inactive: outcome [1] | outcome [2] | outcome [3] | outcome [4]

CSc1ccc(/C=N/NC(=O)c2cccs2)cc1
inactive: outcome [1] | outcome [2] | outcome [3] | outcome [4]

COc1ccccc1C(=O)OCC(=O)Nc1ccc(Cl)cn1
inactive: outcome [1] | outcome [2] | outcome [3] | outcome [4]

Cc1ccc2c(c1)C1CN(C)CCC1N2C(=S)NC(=O)c1ccc(Cl)cc1Cl (stereo not drawn)
active: activation [1] 194% | potentiation [2] 50% | potentiation [3] 217%
inactive: outcome [4]

O=C(NCc1cccc(Cl)c1)c1cccc(OC2CCN(C(=O)C3CC3)CC2)c1
inactive: outcome [1] | outcome [2] | outcome [3] | outcome [4]

O=C(CN(c1ccc(Cl)cc1)S(=O)(=O)c1ccc(Cl)c([N+](=O)[O-])c1)NCCc1ccc(F)cc1
inactive: outcome [1] | outcome [2] | outcome [3] | outcome [4]

O=C(NNC(=O)c1ccc2ccccc2c1O)c1cccs1
inactive: outcome [1] | outcome [2] | outcome [3] | outcome [4]

COC(=O)c1ccc(CSc2ncnc3c2sc2nc(N4CCOCC4)c4c(c23)CCCC4)o1
inactive: outcome [1] | outcome [2] | outcome [3] | outcome [4]

COC(=O)c1sccc1NC(=S)NCc1ccc(Cl)cc1
active: activation [1] 144% | potentiation [2] 62.5%
inactive: outcome [3] | outcome [4]

CC(C)(C)C(=O)NC(=S)NNC(=O)c1ccc(Cl)cc1Cl
inactive: outcome [1] | outcome [4]
active: potentiation [2] 52% | potentiation [3] 171%

CCC(C)c1ccccc1OCCCNC1CCCC1 (stereo not drawn)
inactive: outcome [1] | outcome [2] | outcome [3] | outcome [4]

COC(=O)c1sc(-c2ccc(C(C)(C)C)cc2)cc1NC(=O)/C=C/C(=O)O
active: activation [1] 427% | potentiation [2] 130% | potentiation [3] 320% | current potentiation [4] 20.6%

O=[N+]([O-])c1ccc(Nc2ccc(Cl)cc2)nc1
active: potentiation [3] 166%
inactive: outcome [1] | outcome [2] | outcome [4]

O=C(NNc1nc2c(F)cccc2s1)c1cc(=O)c2ccccc2o1
inactive: outcome [1] | outcome [2] | outcome [3] | outcome [4]

COC(=O)c1ccc(CNC(=O)c2ccc(COc3ccccc3)cc2)cc1
inactive: outcome [1] | outcome [2] | outcome [3] | outcome [4]

CC(C)(C)c1ccc(OCC(=O)NNC(=S)NC(=O)c2ccco2)c(Br)c1
active: activation [1] 150% | potentiation [2] 89.5% | potentiation [3] 254%
inactive: outcome [4]

Cc1noc(C)c1CSc1ncnc2sc3c(c12)CCCCC3
active: activation [1] 175% | potentiation [2] 60% | potentiation [3] 178%
inactive: outcome [4]

COc1ccccc1NC(=O)C(=O)NNC(=O)COc1ccc2ccccc2c1
active: activation [1] 442% | potentiation [2] 174% | potentiation [3] 555%
inactive: outcome [4]

FC(F)(F)c1cnc2c(c1)[nH]c(=S)n2-c1ccc(Cl)cc1
inactive: outcome [4]
active: activation [1] 142% | potentiation [2] 27% | potentiation [3] 178%

Cc1ccc(-c2csc3nc[nH]c(=S)c23)cc1
active: activation [1] 308% | potentiation [2] 124% | potentiation [3] 300%
inactive: outcome [4]

COc1cccc(OC)c1C(=O)Nc1ccc(C(=O)NCc2ccccc2)cc1
inactive: outcome [1] | outcome [2] | outcome [3] | outcome [4]

N#CC1(c2ccc(NC(=O)c3ccccc3F)cc2)CCCC1
inactive: outcome [1] | outcome [2] | outcome [3] | outcome [4]

Cc1cccc(C(=O)NC(=S)NNC(=O)COc2ccc(Cl)cc2)c1
active: activation [1] 140% | potentiation [2] 52% | potentiation [3] 186%
inactive: outcome [4]

O=c1c2cc(Cl)ccc2nc(-c2ccccc2)n1O
inactive: outcome [4]
active: activation [1] 298% | potentiation [2] 82.5% | potentiation [3] 269%

CCN(Cc1cc2cc(OC)ccc2[nH]c1=O)C(=O)c1ccncc1
inactive: outcome [1] | outcome [2] | outcome [3] | outcome [4]

CCCCCn1c(=O)c2ccccc2n2c(=S)[nH]nc12
active: activation [1] 152% | potentiation [2] 39% | potentiation [3] 158%
inactive: outcome [4]

Cc1[nH]n(-c2ccc(F)cc2)c(=O)c1/C=N/c1sc2c(c1C#N)CCCC2
active: activation [1] 276% | potentiation [2] 85.5% | potentiation [3] 246%
inactive: outcome [4]

O=C(Nc1nc2c(Br)cc(Br)cc2c(=O)s1)c1ccco1
inactive: outcome [1] | outcome [2] | outcome [3] | outcome [4] | outcome [5]

COc1ccccc1NC(=O)CC1C(=O)NCCN1C(=O)Nc1ccc(Cl)c(Cl)c1 (stereo not drawn)
active: potentiation [2] 37.5% | potentiation [3] 157%
inactive: outcome [1] | outcome [4] | outcome [5]

CCN(CC)S(=O)(=O)c1cccc(C(=O)N/N=C/c2cccc(O)c2O)c1
inactive: outcome [1] | outcome [2] | outcome [3] | outcome [4] | outcome [5]

Cc1cccc(C(=O)NN2C(=O)C3C(c4ccccc4)C=CC(c4ccccc4)C3C2=O)c1 (stereo not drawn)
inactive: outcome [1] | outcome [2] | outcome [3] | outcome [4] | outcome [5]

NC(=O)c1ccsc1NC(=O)COC(=O)Cc1ccsc1
inactive: outcome [1] | outcome [3] | outcome [4] | outcome [5]
active: potentiation [2] 182%

CC(=O)c1cccc(OCc2cc(C(=O)N(C)C(C)c3ccccn3)no2)c1 (stereo not drawn)
inactive: outcome [1] | outcome [2] | outcome [3] | outcome [4] | outcome [5]

CN(C)c1cccc(C(=O)N2CCCC(C(=O)c3cc(F)ccc3F)C2)c1 (stereo not drawn)
inactive: outcome [1] | outcome [2] | outcome [3] | outcome [4] | outcome [5]

CCN(CC)CCSc1nc2ccccc2c(=S)n1-c1ccccc1
inactive: outcome [1] | outcome [2] | outcome [3] | outcome [4] | outcome [5]

COc1ccccc1C(=O)NNC(=O)C(=O)NC(C)C
inactive: outcome [1] | outcome [2] | outcome [3] | outcome [4] | outcome [5]

O=C(NC1CCCC1)C(c1cccnc1)N(C(=O)c1csnn1)c1ccccc1 (stereo not drawn)
active: potentiation [2] 27%
inactive: outcome [1] | outcome [3] | outcome [4] | outcome [5]

O=C(CN(CCO)c1ccccc1)Nc1cccc(S(=O)(=O)N2CCCC2)c1
inactive: outcome [1] | outcome [3] | outcome [4] | outcome [5]
active: potentiation [2] 22.5%

CCOC(=O)c1c(C)nc2sc3c(=O)n(-c4ccc(OC)cc4)cnc3c2c1-c1ccc(OC)cc1
inactive: outcome [1] | outcome [2] | outcome [3] | outcome [4] | outcome [5]

O=C(CN(CC1CCCO1)C(=O)CNS(=O)(=O)c1ccc(Cl)cc1)NC1CCCC1 (stereo not drawn)
inactive: outcome [1] | outcome [2] | outcome [3] | outcome [4] | outcome [5]

CCOC(=O)c1c(N)sc(C(C)=O)c1C
inactive: outcome [1] | outcome [2] | outcome [3] | outcome [4] | outcome [5]

O=c1oc2ccccc2c(Cl)c1CN1CCCCC1
inactive: outcome [1] | outcome [2] | outcome [3] | outcome [4] | outcome [5]

CN1C(=O)c2ccc(NC(=O)c3c(F)c(F)c(F)c(F)c3F)cc2C1=O
inactive: outcome [1] | outcome [3] | outcome [4] | outcome [5]
active: potentiation [2] 25.5%

CCN(CC)CCCNC(=O)c1c(O)c2cc(F)cc3c2n(c1=O)C(C)CC3 (stereo not drawn)
inactive: outcome [1] | outcome [2] | outcome [3] | outcome [4] | outcome [5]

Cc1ccc(-c2csc(NC(=O)Cc3ccc(F)cc3)n2)o1
inactive: outcome [1] | outcome [2] | outcome [3] | outcome [4] | outcome [5]

CC(c1ccccc1)c1nnc(N)s1 (stereo not drawn)
inactive: outcome [1] | outcome [2] | outcome [3] | outcome [4] | outcome [5]

Cc1cc(C)cc(OCC(=O)NNC(=O)c2cc3ccccc3o2)c1
inactive: outcome [1] | outcome [2] | outcome [3] | outcome [4] | outcome [5]

O=[N+]([O-])c1ccc(S(=O)(=O)CC(CN2CCCCC2)N2CCCCC2)cc1 (stereo not drawn)
inactive: outcome [1] | outcome [2] | outcome [3] | outcome [4] | outcome [5]

N=c1sccn1CC(=O)Nc1ccc(S(=O)(=O)N2CCOCC2)cc1
inactive: outcome [1] | outcome [2] | outcome [3] | outcome [4] | outcome [5]

COc1ccccc1OCCCc1c(C)n[nH]c1C
inactive: outcome [1] | outcome [2] | outcome [3] | outcome [4] | outcome [5]

Cc1cc(/C=N/NC(=O)C(O)(c2ccccc2)c2ccccc2)c(C)n1-c1ccccc1
inactive: outcome [1] | outcome [2] | outcome [3] | outcome [4] | outcome [5]

O=C(NC(=S)Nc1cccc(Cl)c1N1CCCCC1)c1cccs1
active: potentiation [2] 54%
inactive: outcome [1] | outcome [3] | outcome [4] | outcome [5]

CCOC(=O)c1cc(C)sc1NC(=O)CN1CCN(C(=O)c2ccco2)CC1
active: potentiation [2] 17.5%
inactive: outcome [1] | outcome [3] | outcome [4] | outcome [5]

CN(C)CCCN(C(=O)CCOc1ccccc1)c1nc2c(F)cccc2s1
inactive: outcome [1] | outcome [2] | outcome [3] | outcome [4] | outcome [5]

CC(C1CC2CCC1C2)n1c(-c2ccco2)n[nH]c1=S (stereo not drawn)
inactive: outcome [1] | outcome [2] | outcome [3] | outcome [4] | outcome [5]

CCOC(=O)N1CCC(N2C(=O)c3ccc(C(=O)NCCC(C)C)cc3C2=O)CC1
active: potentiation [2] 69% | potentiation [3] 150%
inactive: outcome [1] | outcome [4] | outcome [5]
